This note sets out measurements from the array DNA melting data of Ke et al. (doi:10.1101/2024.01.08.574731).

Data set [1] can be described thus: folding enthalpy; higher = less favourable; fluorescence melt of hairpins on a sequencing array, two-state fit. The following applies: sodium 0.088 M. In outline: (§1)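 In 50 mM Na-HEPES pH 8.0 containing 25 mM NaCl, hairpins from the library on a sequenced MiSeq flow cell were imaged for Cy3 fluorescence at 2.5 °C steps up to 60 °C, with Cy3 and quencher oligos annealed. After normalisation to pre-quench Cy3 and to control constructs, two-state fits with bootstrapping gave melting temperature and folding enthalpy. Four replicates were combined by inverse-variance weighting, and fitted temperatures were shifted up by 9.35 °C to match UV melts.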

Data set [2] in a line: melting temperature; fluorescence melt of hairpins on a sequencing array, two-state fit, raised by 9.35 °C to match UV melts. As to conditions: sodium 0.088 M. In a few lines: as §1

With GCTATATCGAAAGATAGC (((..(((....)))))), in data set [1], the folding enthalpy was -25.2 kcal/mol. Further, the Tm in data set [2] amounted to 36.2 °C.

In the case of GATACCGAAAGGTGAATC ((((((....)))..))), in data set [1], the folding enthalpy was -12.6 kcal/mol. In addition, the Tm in data set [2] turned out to be 27.2 °C.

Turning to GATCCCGGAGGGGATC ((((((....)))))), the folding enthalpy in data set [1] was -19.4 kcal/mol. Also, the Tm in data set [2] came to 65.8 °C.

For the sequence GCACCTGGAAACAGGTAC (.(((((....))))).), the folding enthalpy in data set [1] is -13.2 kcal/mol. In addition, the Tm in data set [2] was 40.9 °C.

Take GCTGCTCGAAAGAGGAGC (((.(((....))).))): the folding enthalpy in data set [1] was -38.9 kcal/mol. Also, the Tm in data set [2] was determined as 59.6 °C.

On to GATCCGTAGTCGGATC ((((((....)))))), for which the folding enthalpy in data set [1] was -36 kcal/mol. The Tm in data set [2] stood at 57 °C.

For the sequence GTTAATGGAAACATTGAC ((.((((....)))).)), the folding enthalpy in data set [1] was -26.1 kcal/mol. For the same sequence, the Tm in data set [2] was 37.3 °C.

Regarding CGTTCGGAAACGATCACG ((((((....)))..))), the folding enthalpy in data set [1] was -13.9 kcal/mol. In addition, the Tm in data set [2] came out at 30.9 °C.

For the sequence GAAACGACGAAAGTCTTC (((..(((....)))))), the folding enthalpy in data set [1] was -9.41 kcal/mol. Moreover, the Tm in data set [2] was found to be 29.5 °C.

In the case of GGGATCGGAAACGGTCCC ((((.((....)).)))), in data set [1], the folding enthalpy is -47.5 kcal/mol. In addition, the Tm in data set [2] was 57.8 °C.

As to GTTGGGGGAAACCTCAGC (.((.((....)).)).), in data set [1], the folding enthalpy is -17.4 kcal/mol. Further, in data set [2], the Tm came out at 31 °C.

Take GTTATCCGAAAGGACAAC (((.(((....))).))): in data set [1], the folding enthalpy was -26.3 kcal/mol. Also, in data set [2], the Tm came to 39.6 °C.

As to GAGTCCGAAAGGAACTC ((((((....))).))), the folding enthalpy in data set [1] is -27.7 kcal/mol. The Tm in data set [2] turned out to be 50.7 °C.

Take GATACAGGAAACTGTACC (.(((((....))))).): in data set [1], the folding enthalpy is -15.4 kcal/mol. Further, in data set [2], the Tm was found to be 31.1 °C.

Regarding GGCAACGAAAGTTCAGCC ((((((....)))..))), in data set [1], the folding enthalpy was -24.4 kcal/mol. Moreover, in data set [2], the Tm was 41.1 °C.

On to GCGTGCGGAAACGCATGC ((.((((....)))).)), for which the folding enthalpy in data set [1] was -31 kcal/mol. In addition, the Tm in data set [2] turned out to be 67.4 °C.

For the sequence GTTGATGGAAACATTAAC (((.(((....))).))), in data set [1], the folding enthalpy is -34.1 kcal/mol. For the same sequence, in data set [2], the Tm stood at 37.5 °C.

As to GTCTATCGAAAGATGAC (((.(((....)))))), the folding enthalpy in data set [1] is -27.1 kcal/mol. Besides, the Tm in data set [2] came out at 42 °C.

Turning to GAAGACGAAAGTCCTTTC ((((((....)))..))), in data set [1], the folding enthalpy is -11.6 kcal/mol. Moreover, the Tm in data set [2] is 29.6 °C.

In the case of GGAGTAGGAAACTACCCC ((.((((....)))).)), the folding enthalpy in data set [1] is -24.4 kcal/mol. The Tm in data set [2] came to 35.1 °C.

For the sequence GCCTTGGGAAACTAAGGC (((((.(....).))))), in data set [1], the folding enthalpy is -34.7 kcal/mol. Further, the Tm in data set [2] was determined as 50.9 °C.

In the case of GTACCAGGAAACTGATAC (((.(((....))).))), in data set [1], the folding enthalpy is -26.6 kcal/mol. Also, the Tm in data set [2] came to 31.4 °C.

Take GGTCCCACGAAAGTGACC (((..(((....)))))): the folding enthalpy in data set [1] is -15.8 kcal/mol. The Tm in data set [2] came to 36.8 °C.

In the case of GCGCACCGAAAGGTCCGC (((.(((....))).))), in data set [1], the folding enthalpy is -37.8 kcal/mol. In data set [2], the Tm was 55.6 °C.

GAGGGAGGAAACTCCCTC (((((((....))))))): the folding enthalpy in data set [1] is -41.1 kcal/mol. Moreover, the Tm in data set [2] was found to be 62.9 °C.

As for GCGGCCTCCGC ((((...)))), in data set [1], the folding enthalpy was -17.7 kcal/mol. Besides, the Tm in data set [2] amounted to 61.8 °C.

For GAGAAACGAAAGTTGCTC (((.(((....))).))), the folding enthalpy in data set [1] is -28 kcal/mol. Further, the Tm in data set [2] was 48.8 °C.

For the sequence GAGTTTGGAAACAAATTC ((.((((....)))).)), the folding enthalpy in data set [1] was -28.7 kcal/mol. Besides, in data set [2], the Tm was determined as 35.8 °C.

As to GTACTTGGAAACAAGCAC ((.((((....)))).)), in data set [1], the folding enthalpy is -25.8 kcal/mol. For the same sequence, the Tm in data set [2] came to 37.8 °C.

Take GCATTCGAAAGAATGC ((((((....)))))): in data set [1], the folding enthalpy was -28.3 kcal/mol. Further, in data set [2], the Tm came out at 69.2 °C.

On to GTCTTGGGAAACCGAGAC ((((.((....)).)))), for which, in data set [1], the folding enthalpy is -33 kcal/mol. In addition, in data set [2], the Tm was found to be 49.9 °C.

In the case of GACCCAGGAAACTAGGTC ((((.((....)).)))), the folding enthalpy in data set [1] was -26.7 kcal/mol. The Tm in data set [2] is 36 °C.

GTAGTGCCGAAAGGCTAC (((..(((....)))))): the folding enthalpy in data set [1] is -9.39 kcal/mol. The Tm in data set [2] turned out to be 36.2 °C.

For GCGACGGCGAAAGCCCGC (((..(((....)))))), the folding enthalpy in data set [1] is -16.6 kcal/mol. Besides, the Tm in data set [2] stood at 58.1 °C.

On to GATCTGCCTCCAGATC ((((((....)))))), for which, in data set [1], the folding enthalpy was -32.6 kcal/mol. Further, in data set [2], the Tm stood at 46.3 °C.

With GGTTCCGAAAGGAAGACC ((((((....)))..))), the folding enthalpy in data set [1] is -15.1 kcal/mol. Also, the Tm in data set [2] came to 42.1 °C.

Regarding GGCCCACGAAAGTGGCC (((.(((....)))))), in data set [1], the folding enthalpy is -17.8 kcal/mol. Also, the Tm in data set [2] was found to be 65.4 °C.
